# Assay results from different studies.
# Compare with care: the assays were run in different laboratories.
# Cell line: MCF7
# Read-out: cell growth or viability
SMILES,test,conditions,IC50
NS(=O)(=O)c1ccc(-n2nc(C(=O)NN3C(=O)c4ccccc4C3=O)cc2-c2ccccc2)cc1,fluorescence,48 h,38.7 µM
O=[N+]([O-])c1cc(I)c(O)c(C=NNc2ccc(Br)cc2)c1,MTT,24 h,13.7 µM
O=C(O)c1c[nH]c2ccc(Oc3ccccc3)cc2c1=O,MTT,24 h,311 µM
c1ccc(-c2noc(-c3nn(Cc4ccncc4)c4ccccc34)n2)cc1,,48 h,18.7 µM
CCOC(=O)c1c(C)nc2ccc(-c3ccc(F)cc3)cc2c1O,MTT,48 h,11 µM
Fc1ccc2c(-c3nnc(Cc4ccccc4)s3)nn(Cc3ccc(Cl)cc3Cl)c2c1,,48 h,89.3 µM
COc1cc([C@@H]2c3cc4c(cc3[C@@H](O[C@@H]3O[C@@H]5CO[C@@H](C)O[C@H]5[C@H](O)[C@H]3O)[C@H]3COC(=O)[C@H]23)OCO4)cc(OC)c1O,MTT,48 h,10.9 µM
C[C@H]1[C@H](C)CC[C@]2(C(=O)O)CC[C@]3(C)C(=CC[C@@H]4[C@@]5(C)CC[C@H](O)C(C)(C)[C@@H]5CC[C@]43C)[C@H]12,thymidine uptake,24 h,25.7 µM
C(=N\Nc1cc(N/N=C/c2ccc3ccccc3n2)ncn1)/c1ccc2ccccc2n1,MTT,48 h,34.3 µM
O=C(O)c1nn(Cc2ccc(Cl)cc2Cl)c2ccccc12,,48 h,113 µM
O=[N+]([O-])c1cc(Br)c(O)c(C=NNc2ccc(C(F)(F)F)cc2)c1,MTT,24 h,8 µM
CNC(=O)c1cc(Oc2ccc(NC(=O)Nc3ccc(Cl)c(C(F)(F)F)c3)cc2)ccn1,MTT,48 h,7.06 µM
NS(=O)(=O)c1ccc(-n2nc(C(=O)NN=Cc3ccc(O)cc3)cc2-c2ccccc2)cc1,fluorescence,48 h,16.9 µM
CC(=O)O[C@H]1C(=O)[C@@]2(C)[C@H]([C@H](OC(=O)c3ccccc3)[C@]3(O)C[C@H](OC(=O)[C@H](O)[C@@H](NC(=O)c4ccccc4)c4ccccc4)C(C)=C1C3(C)C)[C@]1(OC(C)=O)CO[C@@H]1C[C@@H]2O,MTT,48 h,> 100 µM
O=S(=O)([O-])c1ccc(O)c(C=NNC(=S)Nc2cccc3ccccc23)c1.[Na+],MTT,48 h,> 800 µg/mL
CC(=O)O[C@@H]1[C@@H](OC(C)=O)[C@H](OC(C)=O)CO[C@H]1n1cc(Cn2c(C(C)=O)nc3ccccc32)nn1,LDH,48 h,2.73 µM
O=C1Nc2ccccc2/C1=N/N=C/c1cccc([N+](=O)[O-])c1,MTT,48 h,22.8 µg/mL
O=C1CS/C(=N\c2cc(C(F)(F)F)ccc2-c2nnc(N3C(=O)CS/C3=N\c3ccc(F)cc3)s2)N1c1ccc(F)cc1,MTT,,22.5 µM
Nc1ccn([C@@H]2O[C@H](CO)[C@@H](O)C2(F)F)c(=O)n1,MTT,24 h,2.75 µg/mL
C[C@H]1[C@H](C)CC[C@]2(C)CC[C@]3(C)C(=CC(=O)[C@@H]4[C@@]5(C)CC[C@@H](O)[C@](C)(C(=O)NCc6cn(-c7cccc(Br)c7)nn6)[C@@H]5CC[C@]43C)[C@H]12,MTT,24 h,67 µM
O=C1C(=Nc2ccccc2I)c2ccccc2N1Cc1ccc(Br)cc1,MTT,48 h,8.79 µM
COc1cccc2c1C(=O)c1c(O)c3c(c(O)c1C2=O)C[C@@](O)(C(=O)CO)C[C@@H]3O[C@H]1C[C@H](N)[C@H](O)[C@H](C)O1,MTT,48 h,8.87 µM
O=C(C=Cc1cccs1)c1ccc(OCCCOc2ccc(C(=O)C=Cc3cccs3)cc2)cc1,MTT,48 h,4.05 µM
CC(C)c1ccc(/C=C2\N=C(SCC(=O)O)N(c3ccccc3)C2=O)cc1,MTT,,49.2 µg/mL
COc1cccc2c1C(=O)c1c(O)c3c(c(O)c1C2=O)C[C@@](O)(C(=O)CO)C[C@@H]3O[C@H]1C[C@H](N)[C@H](O)[C@H](C)O1,LDH,48 h,1.81 µM
C/C(=N\C(=O)/N=C(\C)c1c(O)c2ccccc2oc1=O)c1c(O)c2ccccc2oc1=O,MTT,48 h,14.6 µM
Cc1ccc(C(C)C)c(OC2=C(Cl)C(=O)c3ccccc3C2=O)c1,MTT,24 h,4.59 µg/mL
O=C1CS/C(=N\c2ccccc2O)N1c1nnc(-c2ccc(C(F)(F)F)cc2/N=C2\SCC(=O)N2c2ccccc2O)s1,MTT,,32.4 µM
COc1cc(C=NNC(=O)c2cc(-c3ccccc3)n(-c3ccc(S(N)(=O)=O)cc3)n2)cc(OC)c1OC,fluorescence,48 h,21.6 µM
CC(C)c1cccc(C(C)C)c1N=C1C(=O)Nc2ccccc21,MTT,48 h,0.69 µM
NNc1nc2ccc(Br)cc2c(=O)n1-c1ccc(Cl)cc1,MTT,48 h,12.8 µM
O=[N+]([O-])c1cc(I)c(O)c(C=NNc2ccc(Cl)cc2)c1,MTT,24 h,14 µM
O=C1C(=Nc2ccc(Cl)cc2)c2ccccc2N1Cc1ccc([N+](=O)[O-])cc1,MTT,48 h,2.65 µM
CCCN1CC(Oc2ccc([C@@H]3c4[nH]c5ccccc5c4C[C@@H](C)N3CC(C)(C)F)cc2)C1,,,0.00794 µM
O=C(O)c1cn(Cc2ccc(C(F)(F)F)cc2)c2ccc(Oc3ccccc3)cc2c1=O,MTT,48 h,21.2 µM
CCOC(=O)c1c(C)nc2ccc(-c3cccc(F)c3)cc2c1O,MTT,48 h,10.5 µM
COc1ccc(-n2cc(CNC(=O)[C@@]3(C)[C@H](O)CC[C@@]4(C)[C@H]3CC[C@]3(C)[C@@H]4C(=O)C=C4[C@@H]5[C@@H](C)[C@H](C)CC[C@]5(C)CC[C@]43C)nn2)cc1,MTT,24 h,79 µM
CCOC(=O)C(=CNc1ccc(Oc2ccccc2)cc1)C(=O)OCC,MTT,,≥ 200 µM
CCc1ccc(N=C2C(=O)Nc3ccccc32)cc1,MTT,48 h,51.7 µM
CC(C)CNC(=S)N/N=C/c1cccc2cc3ccccc3nc12,MTT,48 h,> 50 µM
CNc1cccc(Nc2nc(-c3ccncc3)nc3c2CNCC3)c1,MTT,,> 100 µM
COc1cc(C=O)ccc1OC1=C(Cl)C(=O)c2ccccc2C1=O,MTT,24 h,41.5 µg/mL
O=[N+]([O-])c1ccc(NC(=S)N/N=C/c2cccc3cc4ccccc4nc23)cc1,MTT,48 h,> 50 µM
NNc1nc2ccc(Br)cc2c(=O)n1-c1ccccc1,MTT,48 h,46.4 µM
CN1CCC(NC2CCc3[nH]c4c(C(N)=O)ccc(-c5ccccc5Cl)c4c3C2)CC1 (centres unmarked),,96 h,0.0164 µM
O=C1Nc2ccccc2C1=Nc1ccc(Cl)cc1,MTT,48 h,72.3 µM
COc1ccc(N(Cc2csc(-c3ccc(Br)cc3)n2)C(=O)CCCCCC(=O)NO)cc1,MTT,72 h,9.21 µM
Cc1cccc(N=C2C(=O)Nc3ccccc32)c1,MTT,48 h,73.4 µM
Fc1ccc2c(-c3nnc(Cc4ccccc4)[nH]3)nn(Cc3ccc(Cl)cc3Cl)c2c1,,48 h,192 µM
COc1cccc2c1C(=O)c1c(O)c3c(c(O)c1C2=O)C[C@@](O)(C(=O)CO)C[C@@H]3O[C@H]1C[C@H](N)[C@H](O)[C@H](C)O1,MTT,24 h,18.4 µM
C/C(=N\C(=S)/N=C(\C)c1c(O)c2ccccc2oc1=O)c1c(O)c2ccccc2oc1=O,MTT,48 h,7.59 µM
Cc1cccc([N+](=O)[O-])c1N=C1SCC(=O)N1c1nnc(-c2ccc(C(F)(F)F)cc2N=C2SCC(=O)N2c2c(C)cccc2[N+](=O)[O-])s1,MTT,,53.2 µM
O=C1C(=Nc2cccc(Cl)c2)c2ccccc2N1Cc1ccc([N+](=O)[O-])cc1,MTT,48 h,6.95 µM
C#CCn1c(C2CC(c3ccc(F)cc3)=NN2C(C)=O)nc2ccccc21 (centres unmarked),LDH,48 h,2.97 µM
CN(C)C(=O)Nc1nc2ccc(Br)cc2c(=O)n1-c1ccccc1,MTT,48 h,109 µM
CC(C)c1cccc(C(C)C)c1N=C1C(=O)N(Cc2ccccc2)c2ccccc21,MTT,48 h,12.6 µM
